This passage reports Activity and IC50 results from ChEMBL document CHEMBL1152392, “Discovery and optimization of a novel Neuromedin B receptor antagonist” (Bioorg Med Chem Lett, 2009).

Usually IC50 stands for the concentration that gives 50% inhibition.

Chain of Gastrin-releasing peptide receptor (P30550 whole entry): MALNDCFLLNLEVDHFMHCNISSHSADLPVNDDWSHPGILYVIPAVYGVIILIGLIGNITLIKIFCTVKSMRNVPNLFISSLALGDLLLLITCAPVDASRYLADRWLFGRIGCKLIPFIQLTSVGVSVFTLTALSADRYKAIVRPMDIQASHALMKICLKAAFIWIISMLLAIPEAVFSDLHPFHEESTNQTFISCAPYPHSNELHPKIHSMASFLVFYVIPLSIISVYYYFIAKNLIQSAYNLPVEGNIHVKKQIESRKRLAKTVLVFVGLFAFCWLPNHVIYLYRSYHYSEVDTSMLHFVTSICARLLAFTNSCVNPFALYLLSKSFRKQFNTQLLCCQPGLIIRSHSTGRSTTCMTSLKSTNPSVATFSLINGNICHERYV

The first data set relates to HeLa. The data set can be described thus: Cytotoxicity against human HeLa cells up to 30 uM after 72 hrs by alamar blue assay. Type of data set: cell-based.
Details: not given
The method in brief: (§1)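 HeLa cells were seeded at 5k per well. Compounds were tested as a 9-point threefold dilution series, with triplicate readings at 0 and 72 h. At each time point Alamar Blue was added for 3 h at 37 °C and fluorescence was read. Relative growth was compared to a DMSO control well for each compound.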
A general note: Alamar Blue is a resazurin reagent that responds to reducing activity.
Take `Cc1ccc2c(c1)NC(c1ccccc1C(F)(F)F)C1=C(CC3(CCCC3)CC1=O)N2` (single isomer, unassigned; (+)): the Activity result was “Non-toxic”.

The target in the next data set is T1, Neuromedin-B receptor (Homo sapiens, UniProt P28336). The data set can be described thus: Antagonist activity at human neuromedin B receptor transfected in HEK293 cells assessed as inhibition of 1 nM neuromedin B-induced myo-[3H]inositol phosphate accumulation after 60 mins by scintillation proximity assay. In kind it is functional, cell-based.
T1 sequence (P28336 whole entry): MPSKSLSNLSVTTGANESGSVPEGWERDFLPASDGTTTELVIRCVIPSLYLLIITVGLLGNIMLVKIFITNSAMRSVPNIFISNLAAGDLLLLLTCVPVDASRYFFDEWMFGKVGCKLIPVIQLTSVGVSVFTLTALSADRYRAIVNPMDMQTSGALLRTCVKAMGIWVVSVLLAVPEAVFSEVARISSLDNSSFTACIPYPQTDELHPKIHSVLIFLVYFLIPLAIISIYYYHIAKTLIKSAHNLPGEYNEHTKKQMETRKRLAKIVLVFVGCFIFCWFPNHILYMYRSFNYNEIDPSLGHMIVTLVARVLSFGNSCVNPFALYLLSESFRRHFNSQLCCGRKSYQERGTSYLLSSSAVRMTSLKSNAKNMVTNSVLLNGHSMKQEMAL
Details: not given
In a few lines: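 hNMBR-transfected HEK293 cells (2.5 × 10⁴ per well) were labelled overnight at 37 °C with myo-[³H]inositol in inositol-free DMEM with 25 mM Hepes and 10% dialyzed FBS. Compounds were added in inositol-free DMEM with 0.3% BSA and 10 mM LiCl for 60 min at 37 °C. Cells were lysed in 20 mM formic acid (2 h, 4 °C), and inositol phosphates were captured on RNA-binding SPA beads for 30 min.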
(In general: In a scintillation proximity assay essentially only radioactivity close to the scintillant gives light.)
In the case of `Cc1ccc2c(c1)NC(c1c(F)cccc1Cl)C1=C(CC(C)(C)CC1=O)N2` (configuration not stated), the IC50 stood at 5500 nM. Same read-out and setting: the value for `Cc1ccc2c(c1)NC(c1ccccc1C(F)(F)F)C1=C(CC3(CCCC3)CC1=O)N2` (single isomer, unassigned; (+)) was 580 nM.

For the next data set, the target named is T1, Neuromedin-B receptor. The experiment in a line: Displacement of [125I]-(D-Tyr0)NMB from human neuromedin B receptor transfected in HEK293 cells. Type of data set: cell-based.
Details: not given
In a few lines: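 Whole-cell competition binding used 1 × 10⁶ HEK293 cells stably transfected with hNMBR, with 150 pM ¹²⁵I-[D-Tyr0]NMB (2200 Ci/mmol), in DMEM for 1 h at room temperature. Bound ligand was separated by filtration and total bound counts were measured. Day-to-day standard error was <30%; well-to-well variability was <10%.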
The compound `CCN1c2cc(C)ccc2NC2=C(C(=O)CC(C)(C)C2)C1c1c(F)cccc1Cl` (configuration not stated) registered an IC50 of 180 nM. The same measure, in the same setting: next, `Cc1ccc2c(c1)NC(c1ccccc1F)C1=C(CC(C)(C)CC1=O)N2` (configuration not stated): 1300 nM; `Cc1ccc2c(c1)NC(c1c(F)cccc1F)C1=C(CC(C)(C)CC1=O)N2` (configuration not stated): 2500 nM. On the same count and under the same terms, the value for `Cc1ccc2c(c1)NC(c1c(F)cccc1Cl)C1=C(CC(C)CC1=O)N2` (configuration not stated) was 450 nM. The same measure, in the same setting: the value for `Cc1ccc2c(c1)NC(c1c(F)cccc1C(F)(F)F)C1=C(CC3(CCCC3)CC1=O)N2` (configuration not stated) was 540 nM.

As for `Cc1ccc2c(c1)NC(c1c(F)cccc1Cl)C1=C(CC(C)(C)CC1=O)N2C` (configuration not stated), the IC50 was determined as 10000 nM. Compound `Cc1ccc2c(c1)NC(c1c(F)cccc1Cl)C1=C(CC(c3ccc(N(C)C)cc3)CC1=O)N2` (configuration not stated) registered an IC50 of 5400 nM. On the same count and under the same terms, the value for `Cc1ccc2c(c1)NC(c1c(F)cccc1Cl)C1=C(CC(C)(C)CC1=O)N2` (configuration not stated) was 300 nM; that for `CC1(C)CC(=O)C2=C(C1)Nc1ccc(OC(F)(F)F)cc1NC2c1c(F)cccc1Cl` (configuration not stated) was 1300 nM; that for `COc1ccc(C2CC(=O)C3=C(C2)Nc2ccc(C)cc2NC3c2c(F)cccc2Cl)cc1` (configuration not stated) was 2000 nM. Regarding `CSc1ccccc1C1Nc2cc(C)ccc2NC2=C1C(=O)CC(C)(C)C2` (configuration not stated), the IC50 turned out to be 200 nM. Same read-out and setting: the value for `Cc1ccc2c(c1)NC(c1c(F)cccc1Cl)C1=C(CCCC1=O)N2` (configuration not stated) was 1400 nM; that for `Cc1ccc2c(c1)NC(c1ccccc1SC(F)(F)F)C1=C(CC3(CCCC3)CC1=O)N2` (configuration not stated) was 640 nM.

`COc1ccc2c(c1)NC(c1c(F)cccc1Cl)C1=C(CC(C)(C)CC1=O)N2` (configuration not stated) came in with an IC50 of 2200 nM. Same read-out and setting: the value for `CC1(C)CC(=O)C2=C(C1)Nc1ccc(O)cc1NC2c1c(F)cccc1Cl` (configuration not stated) was 10000 nM. `COc1ccccc1C1Nc2cc(C)ccc2NC2=C1C(=O)CC(C)(C)C2` (configuration not stated): the IC50 came to 1100 nM.

As to `CCCCN1c2cc(C)ccc2NC2=C(C(=O)CC(C)(C)C2)C1c1c(F)cccc1Cl` (configuration not stated), the IC50 came out at 150 nM. Regarding `CSc1ccccc1C1Nc2cc(C)ccc2NC2=C1C(=O)CC1(CCCC1)C2` (configuration not stated), the IC50 came to 250 nM. `Cc1ccc2c(c1)NC(c1ccccc1)C1=C(CC(C)(C)CC1=O)N2` (configuration not stated) had an IC50 of 6900 nM. Same read-out and setting: the value for `Cc1ccc2c(c1)NC(c1ccccc1[N+](=O)[O-])C1=C(CC(C)(C)CC1=O)N2` (configuration not stated) was 550 nM.

Consider `Cc1ccc2c(c1)NC(c1c(F)cccc1Cl)C1=C(CC3(CCCC3)CC1=O)N2` (configuration not stated), for which the IC50 is 280 nM.

As for `CC1(C)CC(=O)C2=C(C1)Nc1ccc(C#N)cc1NC2c1c(F)cccc1Cl` (configuration not stated), the IC50 came to 1300 nM.

Compound `Cc1ccc2c(c1)NC(c1c(F)cccc1Cl)C1=C(CC(c3ccco3)CC1=O)N2` (configuration not stated) came in with an IC50 of 3000 nM. As for `Cc1ccc2c(c1)NC(c1ccccc1Cl)C1=C(CC3(CCCC3)CC1=O)N2` (configuration not stated), the IC50 is 240 nM. The same measure, in the same setting: the value for `CC1(C)CC(=O)C2=C(C1)Nc1ccc(C(N)=O)cc1NC2c1c(F)cccc1Cl` (configuration not stated) was 10000 nM; that for `Cc1ccc2c(c1)NC(c1ccccc1C(F)(F)F)C1=C(CC(C)(C)CC1=O)N2` (configuration not stated) was 250 nM; that for `Cc1ccc2c(c1)NC(c1c(F)cccc1Cl)C1=C(CCC1=O)N2` (configuration not stated) was 10000 nM. The same measure, in the same setting: the value for `Cc1ccc2c(c1)N(C)C(c1c(F)cccc1Cl)C1=C(CC(C)(C)CC1=O)N2` (configuration not stated) was 170 nM; that for `CC1(C)CC(=O)C2=C(C1)Nc1ccc(C(=O)O)cc1NC2c1c(F)cccc1Cl` (configuration not stated) was 10000 nM. The compound `Cc1ccc2c(c1)NC(c1c(F)cccc1Cl)C1=C(CC(C(C)C)CC1=O)N2` (configuration not stated) displayed an IC50 of 810 nM. Still for that read-out and setting: next, `Cc1ccc2c(c1)NC(c1ccccc1Cl)C1=C(CC(C)(C)CC1=O)N2` (configuration not stated): 280 nM; `CC1(C)CC(=O)C2=C(C1)Nc1ccc(Cl)cc1NC2c1c(F)cccc1Cl` (configuration not stated): 860 nM. Still for that read-out and setting: the value for `CC1(C)CC(=O)C2=C(C1)Nc1ccc(C(F)(F)F)cc1NC2c1c(F)cccc1Cl` (configuration not stated) was 370 nM; that for `Cc1ccc2c(c1)NC(c1ccccc1C(F)(F)F)C1=C(CC3(CCCC3)CC1=O)N2` (single isomer, unassigned; (+)) was 30 nM; that for `Cc1ccc2c(c1)NC(c1ccccc1C(F)(F)F)C1=C(CC3(CCCC3)CC1=O)N2` (single isomer, unassigned; (-)) was more than 10000 nM. The same measure, in the same setting: next, `Cc1ccc2c(c1)NC(c1ccccc1C(F)(F)F)C1=C(CC3(CCCC3)CC1=O)N2` (stereo in doubt; 30): 96 nM.

In another data set the test system is HEK293. The experiment in a line: Cytotoxicity against HEK293 cells up to 30 uM after 72 hrs by alamar blue assay. In kind it is cell-based. The following applies: human, hek293, 72 h.
As to `Cc1ccc2c(c1)NC(c1ccccc1C(F)(F)F)C1=C(CC3(CCCC3)CC1=O)N2` (single isomer, unassigned; (+)), the Activity result was “Non-toxic”.

The next data set has as its target Gastrin-releasing peptide receptor (Homo sapiens, UniProt P30550). The experiment in a line: Inhibition gastrin-releasing peptide receptor.
Details: not given
`Cc1ccc2c(c1)NC(c1c(F)cccc1Cl)C1=C(CC(C)(C)CC1=O)N2` (configuration not stated): the IC50 is more than 10000 nM.

For the next data set, the system named is HeLa. The data set can be described thus: Cytotoxicity against human HeLa cells after 72 hrs by alamar blue assay.
Details: not given
In kind it is cell-based. The method in brief:
as §1
In the case of `Cc1ccc2c(c1)NC(c1ccccc1C(F)(F)F)C1=C(CC3(CCCC3)CC1=O)N2` (single isomer, unassigned; (+)), the IC50 is more than 50000 nM.
